The results in this text go back to ChEMBL document CHEMBL4354804, “Discovery of a New Isoxazole-3-hydroxamate-Based Histone Deacetylase 6 Inhibitor SS-208 with Antitumor Activity in Syngeneic Melanoma Mouse Models” (J Med Chem, 2019).

Calls of active or inactive are those of the source. The rule behind the calls is not given here.

For data set [1], the target named is Histone deacetylase 1 (Homo sapiens, UniProt Q13547). In words: Inhibition of recombinant full length C-terminal His/FLAG tagged human HDAC1 (1 to 482 residues) expressed in baculovirus infected sf9 insect cells using p53 (379 to 382 residues) derived fluorogenic peptide RHKKAc as substrate preincubated for 5 to 10 mins followed by substrate addition and further incubated for 2 hrs by fluorescence assay.
Sequence of Histone deacetylase 1 (Q13547 whole entry, the tested form may be a part): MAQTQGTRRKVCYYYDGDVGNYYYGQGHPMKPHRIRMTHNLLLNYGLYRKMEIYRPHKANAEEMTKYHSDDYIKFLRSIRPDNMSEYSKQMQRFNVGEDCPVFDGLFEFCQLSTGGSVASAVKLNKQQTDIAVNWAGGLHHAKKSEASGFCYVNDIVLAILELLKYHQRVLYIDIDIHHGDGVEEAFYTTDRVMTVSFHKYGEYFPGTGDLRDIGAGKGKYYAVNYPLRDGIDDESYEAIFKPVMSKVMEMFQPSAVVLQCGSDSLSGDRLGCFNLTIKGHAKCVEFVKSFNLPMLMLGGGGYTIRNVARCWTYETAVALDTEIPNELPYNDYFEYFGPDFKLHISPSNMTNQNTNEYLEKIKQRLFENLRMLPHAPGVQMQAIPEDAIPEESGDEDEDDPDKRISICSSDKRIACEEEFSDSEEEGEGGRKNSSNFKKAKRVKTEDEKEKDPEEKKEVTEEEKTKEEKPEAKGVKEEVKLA

For data set [2], the species on record is Homo sapiens. As to the kind of experiment: Selectivity index, ratio of IC50 for recombinant full length C-terminal His/FLAG tagged human HDAC1 (1 to 482 residues) expressed in baculovirus infected sf9 insect cells using p53 (379 to 382 residues) derived fluorogenic peptide RHKKAc as substrate preincubated for 5 to 10 mins followed by ….
The target of data set [3] is T1, Protein deacetylase HDAC6 (Homo sapiens, UniProt Q9UBN7).
T1 sequence (Q9UBN7 whole entry): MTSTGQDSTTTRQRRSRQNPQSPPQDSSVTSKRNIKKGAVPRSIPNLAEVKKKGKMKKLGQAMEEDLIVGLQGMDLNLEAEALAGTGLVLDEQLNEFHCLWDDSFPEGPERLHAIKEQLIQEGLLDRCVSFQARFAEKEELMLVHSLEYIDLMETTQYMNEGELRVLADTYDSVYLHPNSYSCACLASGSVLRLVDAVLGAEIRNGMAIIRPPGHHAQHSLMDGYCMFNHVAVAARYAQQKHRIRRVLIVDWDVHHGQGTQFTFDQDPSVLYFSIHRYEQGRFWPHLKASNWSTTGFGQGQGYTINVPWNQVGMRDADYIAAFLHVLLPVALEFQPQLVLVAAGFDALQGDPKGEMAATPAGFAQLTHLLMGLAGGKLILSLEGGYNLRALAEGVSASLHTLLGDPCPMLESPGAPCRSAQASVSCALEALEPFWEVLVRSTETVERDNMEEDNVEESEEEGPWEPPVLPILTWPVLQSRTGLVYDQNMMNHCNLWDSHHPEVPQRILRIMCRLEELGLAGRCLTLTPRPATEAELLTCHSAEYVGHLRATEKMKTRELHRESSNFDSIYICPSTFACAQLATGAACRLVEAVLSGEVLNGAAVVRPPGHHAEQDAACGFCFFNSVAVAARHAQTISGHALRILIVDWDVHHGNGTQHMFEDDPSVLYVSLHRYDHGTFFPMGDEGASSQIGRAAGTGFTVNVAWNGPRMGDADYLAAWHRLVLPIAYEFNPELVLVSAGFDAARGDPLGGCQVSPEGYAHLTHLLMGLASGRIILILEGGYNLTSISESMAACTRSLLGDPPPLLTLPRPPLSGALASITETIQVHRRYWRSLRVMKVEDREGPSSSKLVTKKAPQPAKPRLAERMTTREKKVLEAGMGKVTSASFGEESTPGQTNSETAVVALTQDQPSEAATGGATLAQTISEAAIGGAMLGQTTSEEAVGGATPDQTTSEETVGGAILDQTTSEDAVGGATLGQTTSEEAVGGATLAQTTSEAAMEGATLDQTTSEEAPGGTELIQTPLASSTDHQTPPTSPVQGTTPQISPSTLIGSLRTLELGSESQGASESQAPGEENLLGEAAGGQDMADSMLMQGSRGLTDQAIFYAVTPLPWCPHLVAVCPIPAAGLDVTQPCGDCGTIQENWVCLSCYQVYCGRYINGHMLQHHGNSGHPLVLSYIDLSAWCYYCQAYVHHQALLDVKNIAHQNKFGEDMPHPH
As to the kind of experiment: Inhibition of recombinant N-terminal GST-tagged human HDAC6 (1 to 1215 residues) expressed in baculovirus infected sf9 insect cells using p53 (379 to 382 residues) derived fluorogenic peptide RHKKAc as substrate preincubated for 5 to 10 mins followed by substrate addition and further incubated for 2 hrs by fluorescence assay.

Data set [4] in a line: Induction of cell death in mouse SM1 cells at 0.1 to 25 uM. Format: cell-based.
In data set [5] the test system is 5637. As to the kind of experiment: Induction of cell death in human 5637 cells at 0.1 to 25 uM. Format: cell-based. The following applies: human, 5637, 25 µM.
A short description of data set [6]: Effect on cell viability in mouse SM1 cells up to 10 uM by ApoTox-Glo triplex assay. The class given is cell-based. Put shortly: (§1)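 SM1 cells treated with HDAC inhibitors, with pan-HDACi and assay controls on every plate. ApoTox-Glo triplex readout: viability fluorescence 400Ex/505Em, cytotoxicity fluorescence 485Ex/520Em, then caspase 3/7 reagent read by luminescence for apoptosis.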

Data set [7] can be described thus: Cytotoxicity against mouse SM1 cells at 0.1 to 25 uM by ApoTox-Glo triplex assay. The class given is cell-based. Put shortly:
as §1

Data set [8] in a line: Induction of apoptosis in mouse SM1 cells at 0.1 to 25 uM by caspase3/7 reagent based luminescence assay. The class given is cell-based. Put shortly: as §1
The subject of data set [9] is PC-3. In words: Induction of cell death in human PC3 cells at 0.1 to 25 uM. The following applies: pc-3, 25 µM. The class given is cell-based.
In data set [10] the test system is T-24. In words: Induction of cell death in human T24 cells at 0.1 to 25 uM. The class given is cell-based. Conditions: t-24, 25 µM.
Data set [11] is filed under the species Homo sapiens. As to the kind of experiment: Selectivity index, ratio of IC50 for recombinant human full length C-terminal His/FLAG-tagged HDAC1 expressed in baculovirus infected Sf9 insect cells using fluorogenic HDAC as substrate measured after 30 mins by fluorescence based analysis to IC50 for recombinant human full length C-terminal […] expressed in baculovirus infected Sf9 insect cells using fluorogenic HDAC as substrate measured after 30 mins by fluorescence based analysis.

Data set [12] concerns the target T2, Protein deacetylase HDAC6 (Mus musculus) (UniProt Q9Z2V5).
T2 sequence (whole entry): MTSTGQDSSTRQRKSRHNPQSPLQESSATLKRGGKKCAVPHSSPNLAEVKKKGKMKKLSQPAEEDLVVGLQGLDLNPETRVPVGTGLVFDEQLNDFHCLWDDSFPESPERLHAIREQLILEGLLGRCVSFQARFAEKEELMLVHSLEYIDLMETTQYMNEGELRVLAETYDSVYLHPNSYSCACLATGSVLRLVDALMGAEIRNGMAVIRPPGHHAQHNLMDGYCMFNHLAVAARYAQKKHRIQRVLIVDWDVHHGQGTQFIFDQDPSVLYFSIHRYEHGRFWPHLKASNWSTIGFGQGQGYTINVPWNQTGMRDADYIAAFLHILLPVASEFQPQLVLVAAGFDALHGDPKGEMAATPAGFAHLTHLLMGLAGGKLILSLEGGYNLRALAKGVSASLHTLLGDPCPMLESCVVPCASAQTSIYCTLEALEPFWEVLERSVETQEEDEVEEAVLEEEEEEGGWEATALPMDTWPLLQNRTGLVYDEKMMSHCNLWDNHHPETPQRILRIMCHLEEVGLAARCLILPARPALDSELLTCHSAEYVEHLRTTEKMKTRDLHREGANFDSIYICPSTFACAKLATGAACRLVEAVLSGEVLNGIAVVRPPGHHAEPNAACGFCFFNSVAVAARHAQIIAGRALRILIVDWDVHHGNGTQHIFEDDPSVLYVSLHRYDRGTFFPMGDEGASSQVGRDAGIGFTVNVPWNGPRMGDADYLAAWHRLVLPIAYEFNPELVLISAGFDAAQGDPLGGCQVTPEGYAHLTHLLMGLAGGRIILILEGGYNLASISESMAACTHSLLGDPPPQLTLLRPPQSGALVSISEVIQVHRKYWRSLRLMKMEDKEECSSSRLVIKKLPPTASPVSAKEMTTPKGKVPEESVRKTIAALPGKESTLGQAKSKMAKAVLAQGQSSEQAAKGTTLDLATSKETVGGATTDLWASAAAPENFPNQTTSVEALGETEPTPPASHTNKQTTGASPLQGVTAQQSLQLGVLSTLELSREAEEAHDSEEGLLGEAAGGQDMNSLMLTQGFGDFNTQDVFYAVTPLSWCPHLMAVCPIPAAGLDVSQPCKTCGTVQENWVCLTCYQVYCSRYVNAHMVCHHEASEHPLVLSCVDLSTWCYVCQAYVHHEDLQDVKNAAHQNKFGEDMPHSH
In words: Inhibition of HDAC6 in mouse SM1 cells assessed as increase in acetylated alpha-tubulin level at 5 to 10 uM after 24 hrs by Western blot analysis. The class given is cell-based. (In western blotting, separated proteins are transferred to a membrane and probed.)

Data set [13] is filed under the species Homo sapiens. As to the kind of experiment: Selectivity index, ratio of IC50 for recombinant full length C-terminal His/FLAG tagged human HDAC1 (1 to 482 residues) expressed in baculovirus infected sf21 insect cells using RHK-K(Ac)-AMC as substrate after 60 mins by fluorescence assay to IC50 for recombinant N-terminal GST-tagged human HDAC6 (1 to 1215 residues) expressed in baculovirus infected sf9 insect cells using RHK-K(Ac)-AMC as substrate after 90 mins by fluorescence assay.

Data set [14] addresses T1, Protein deacetylase HDAC6. As to the kind of experiment: Inhibition of recombinant N-terminal GST-tagged human HDAC6 (1 to 1215 residues) expressed in baculovirus infected sf9 insect cells using RHK-K(Ac)-AMC as substrate after 90 mins by fluorescence assay.
The species named for data set [15] is Homo sapiens. As to the kind of experiment: Selectivity index, ratio of IC50 for recombinant full length human HDAC1 expressed in Escherichia coli cells using Fluor de Lys as substrate preincubated for 15 mins followed by substrate addition for 60 mins by fluorescence assay to IC50 for recombinant full length human HDAC6 expressed in baculovirus infected sf9 insect cells using Fluor de Lys as substrate preincubated for 15 mins followed by substrate addition for 60 mins by fluorescence assay.

As to `O=C(NCCc1cc(C(=O)NO)no1)c1ccccc1`, the IC50 in data set [1] is more than 30000 nM; in data set [3], 190 nM. The Ratio IC50 in data set [2] was more than 155.
For `CN1CCc2c(c3ccccc3n2Cc2ccc(C(=O)NO)cc2)C1` [TUBASTATIN A], the Activity entry in data set [4], in data set [5], in [6], in data set [7], in data set [8] and in data set [9] was “Non-Toxic” in each case. Moreover, in data set [10], the Activity result is recorded as “Non-Toxic”.
Consider `O=C(NO)c1cc(CCCCN2c3ccc(Cl)cc3CCc3cc(Cl)ccc32)on1`, for which the IC50 in data set [1] was more than 30000 nM. The Ratio IC50 in data set [2] was more than 22.
For `O=C(NO)c1cc(CCCCN2CCCc3cc(Cl)ccc32)on1`, the IC50 in data set [1] came to 11200 nM; in [3], 690 nM. Besides, the Ratio IC50 in [2] amounted to 16.
As for `O=C(NO)c1ccc(CN(CCO)C(=O)Cc2ccccc2)cc1`, the Ratio IC50 in data set [11] is 36.
For `CC(C)(C)OC(=O)Nc1ccc(-c2cc(C(=O)NCCCCCCC(=O)NO)no2)cc1`, the IC50 in data set [1] came out at 3.2 nM.
Take `O=C(NO)c1cc(CCCOc2ccc(Cl)c(Cl)c2)on1`: the IC50 is more than 30000 nM in data set [1] and 200 nM in data set [3]. Moreover, the Ratio IC50 in data set [2] was more than 152.
Turning to `O=C(NO)c1cc(CCCCc2ccc(Cl)c(Cl)c2)on1`, the IC50 in data set [1] is more than 30000 nM.
As for `CCCCN(Cc1ccc(C(=O)NO)cc1)C(=O)Nc1ccccc1` [NEXTURASTAT A], the Activity result in data set [4], in data set [5], in data set [6], in [7], in data set [8] and in data set [9] was “Non-Toxic” each time. Moreover, the Activity entry in [10] is “Non-Toxic”. Moreover, the inhibition result in [12] was “Active”.
As for `O=C(NCCc1cc(C(=O)NO)no1)c1cccc(-c2ccccc2)c1`, the Ratio IC50 in data set [2] was determined as 85.
Still for that read-out and setting: the same measure for `O=C(CCc1cc(C(=O)NO)no1)Nc1nc(-c2ccccc2)cs1`: 9.9.
With `O=C(NCCc1cc(C(=O)NO)no1)c1ccc2ccccc2c1`, the Ratio IC50 in data set [2] worked out at 294. In addition, the IC50 in data set [3] is 10 nM.
On to `Cc1nc2ccccc2n1Cc1ccc(C(=O)NO)cc1F`, for which, in [13], the Ratio IC50 came out at 11100. The IC50 in data set [14] was determined as 0.81 nM.
Consider `CC1(C)CCN(CCCCc2cc(C(=O)NO)no2)c2ccc(Cl)cc21`, for which the IC50 in data set [1] was more than 30000 nM; in data set [3], 1990 nM. In addition, the Ratio IC50 in data set [2] was more than 15.
For `O=C(NO)c1cc(CCCCn2ccc3cc(Cl)c(Cl)cc32)on1`, the IC50 in [1] was more than 30000 nM; in data set [3] it was 4360 nM. Further, the Ratio IC50 in data set [2] was more than 7.
Turning to `O=C(NO)c1ccc(Cn2c3c(c4ccccc42)S(=O)(=O)CC3)cc1`, the Ratio IC50 in [15] was 1460.
For `CC(C)(C)OC(=O)Nc1ccc(-c2cc(C(=O)NCc3ccc(C(=O)NO)cc3)no2)cc1`, in [2], the Ratio IC50 was found to be 1320.

What is called IC50 is the concentration needed to halve the response being measured.
